Source: ChEMBL document CHEMBL3525912, “Sulfation of 4-hydroxy toremifene: individual variability, isoform specificity, and contribution to toremifene pharmacogenomics” (Drug Metab Dispos, 2012)
Values belong to the compound of their own block, whether it stands above or below them.

Legend:
[1] = Retention time of the compound; type: physicochemical
Procedure, shortened: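 Symmetry C18 column (4.6 × 150 mm) run at 1.0 mL/min. Gradient: 2 mM TBAHS with 30% acetonitrile for 35 min, 45% acetonitrile for 15 min, then 30% for 20 min. 100 µl injection, flow scintillation detection.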

[2] = tested on: Liver cytosol; assay: Drug metabolism in human liver cytosol assessed as 4-(4-chloro-1-(4-(2-(dimethylamino)ethoxy)phenyl)-2-phenylbut-1-enyl)phenyl hydrogen sulfate formation after 15 mins by Michaelis-Menten equation in presence of 20 uM PAPS; type: ADME; settings: 0.25 h, read-out: Km(app)
Procedure, shortened: (§1)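 Human liver cytosol (protein by Bradford) incubated with 4-OH-TOR (0.1–30 µM for kinetics), 20 µM [35S]PAPS, 50 mM potassium phosphate pH 6.2, final DMSO <0.1%, 15 min at 37 °C. Stopped with acetonitrile:acetic acid (96:4). Sulfate measured by radio-HPLC, background taken from a substrate-free vehicle control. Triplicate incubations.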

[3] = tested on: Liver cytosol; assay: Drug metabolism in human liver cytosol assessed as 4-(4-chloro-1-(4-(2-(dimethylamino)ethoxy)phenyl)-2-phenylbut-1-enyl)phenyl hydrogen sulfate formation measured per mg of protein after 15 mins by Michaelis-Menten equation in presence of 20 uM PAPS; type: ADME; settings: 0.25 h; procedure, shortened: as §1
[4] = tested on: Liver cytosol; assay: Drug metabolism in human liver cytosol assessed as 4-(4-chloro-1-(4-(2-(dimethylamino)ethoxy)phenyl)-2-phenylbut-1-enyl)phenyl hydrogen sulfate formation measured per mg of protein treated with 0.1 to 30 after 15 mins by HPLC analysis; type: ADME, tissue-based; settings: 0.25 h; procedure, shortened: as §1
[5] = tested on: Liver cytosol; assay: Drug metabolism in human liver cytosol assessed as 4-(4-chloro-1-(4-(2-(dimethylamino)ethoxy)phenyl)-2-phenylbut-1-enyl)phenyl hydrogen sulfate formation after 15 mins by HPLC analysis in presence of 20 uM PAPS and 0.1 to 10 uM SULT1A1 inhibitor DCNP; type: ADME; settings: 0.25 h
Procedure, shortened: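 Pooled human liver cytosol sulfating 4-OH-TOR with 20 µM PAPS, pH 6.2, plus 0.1–10 µM (final) ethanol-dissolved inhibitor. After 15 min the reaction was stopped with acetonitrile:acetic acid (96:4) and sulfate quantified by radio-HPLC. IC50 calculated. Three separate determinations.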

[6] = Drug metabolism in human liver cytosol assessed as SULT1A1*1/2 single nucleotide polymorphism-mediated 4-(4-chloro-1-(4-(2-(dimethylamino)ethoxy)phenyl)-2-phenylbut-1-enyl)phenyl hydrogen sulfate formation by HPLC analysis; type: ADME, tissue-based
Procedure, shortened: (§2)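 Liver cytosols from individual donors (100 µg protein) with 100 µM 4-OH-TOR, 20 µM [35S]PAPS, 50 mM potassium phosphate pH 6.2, 15 min at 37 °C. Sulfate measured by C18 radio-HPLC. SULT1A1 copy number by TaqMan qPCR against RNaseP, quadruplicate samples. Genotype–activity relation analysed by ANOVA. Triplicate incubations.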

[7] = Drug metabolism in human liver cytosol assessed as SULT1A1 copy number-1-mediated 4-(4-chloro-1-(4-(2-(dimethylamino)ethoxy)phenyl)-2-phenylbut-1-enyl)phenyl hydrogen sulfate formation by HPLC analysis; type: ADME, tissue-based; procedure, shortened: as §2
[8] = Drug metabolism in human liver cytosol assessed as SULT1A1 copy number-2-mediated 4-(4-chloro-1-(4-(2-(dimethylamino)ethoxy)phenyl)-2-phenylbut-1-enyl)phenyl hydrogen sulfate formation by HPLC analysis; type: ADME, tissue-based; procedure, shortened: as §2
[9] = Drug metabolism in human liver cytosol assessed as SULT1A1 copy number-3-mediated 4-(4-chloro-1-(4-(2-(dimethylamino)ethoxy)phenyl)-2-phenylbut-1-enyl)phenyl hydrogen sulfate formation by HPLC analysis; type: ADME, tissue-based; procedure, shortened: as §2
[10] = Drug metabolism in human liver cytosol assessed as SULT1A1 3'UTR ACG/ACG copy number-2 -mediated 4-(4-chloro-1-(4-(2-(dimethylamino)ethoxy)phenyl)-2-phenylbut-1-enyl)phenyl hydrogen sulfate formation by HPLC analysis; type: ADME, tissue-based; procedure, shortened: as §2
[11] = Drug metabolism in human liver cytosol assessed as SULT1A1 3'UTR ACG/GTA copy number-2-mediated 4-(4-chloro-1-(4-(2-(dimethylamino)ethoxy)phenyl)-2-phenylbut-1-enyl)phenyl hydrogen sulfate formation by HPLC analysis; type: ADME, tissue-based; procedure, shortened: as §2
[12] = Drug metabolism in human liver cytosol assessed as SULT1A1 3'UTR GTA/GTA copy number-2-mediated 4-(4-chloro-1-(4-(2-(dimethylamino)ethoxy)phenyl)-2-phenylbut-1-enyl)phenyl hydrogen sulfate formation by HPLC analysis; type: ADME, tissue-based; procedure, shortened: as §2
[13] = Drug metabolism in human liver cytosol assessed as SULT1A1 3'UTR ACG/ACG copy number-3-mediated 4-(4-chloro-1-(4-(2-(dimethylamino)ethoxy)phenyl)-2-phenylbut-1-enyl)phenyl hydrogen sulfate formation by HPLC analysis; type: ADME, tissue-based; procedure, shortened: as §2
[14] = Drug metabolism in human liver cytosol assessed as SULT1A1 3'UTR ACG/GTA copy number-3-mediated 4-(4-chloro-1-(4-(2-(dimethylamino)ethoxy)phenyl)-2-phenylbut-1-enyl)phenyl hydrogen sulfate formation by HPLC analysis; type: ADME, tissue-based; procedure, shortened: as §2
[15] = Drug level in human liver cytosol assessed as SULT1A1 3'UTR ACG/ACG copy number-2-mediated compound formation treated with 4-OH-toremifene by HPLC analysis; type: ADME, tissue-based; procedure, shortened: as §2
[16] = Drug level in human liver cytosol assessed as SULT1A1 3'UTR ACG/GTA copy number-2-mediated compound formation treated with 4-OH-toremifene by HPLC analysis; type: ADME, tissue-based; procedure, shortened: as §2
[17] = Drug level in human liver cytosol assessed as SULT1A1 3'UTR GTA/GTA copy number-2-mediated compound formation treated with 4-OH-toremifene by HPLC analysis; type: ADME, tissue-based; procedure, shortened: as §2
[18] = Drug level in human liver cytosol assessed as SULT1A1 3'UTR ACG/ACG copy number-3-mediated compound formation treated with 4-OH-toremifene by HPLC analysis; type: ADME, tissue-based; procedure, shortened: as §2
[19] = Drug level in human liver cytosol assessed as SULT1A1 3'UTR ACG/GTA copy number-3-mediated compound formation treated with 4-OH-toremifene by HPLC analysis; type: ADME, tissue-based; procedure, shortened: as §2
[20] = Drug level in human liver cytosol assessed as SULT1A1*1/2 single nucleotide polymorphism-mediated compound formation treated with 4-OH-TOR by HPLC analysis; type: ADME, tissue-based; procedure, shortened: as §2
[21] = Drug level in human liver cytosol assessed as SULT1A1 copy number-1-mediated compound formation treated with 4-OH-TOR by HPLC analysis; type: ADME, tissue-based; procedure, shortened: as §2
[22] = Drug level in human liver cytosol assessed as SULT1A1 copy number-2--mediated compound formation treated with 4-OH-TOR by HPLC analysis; type: ADME, tissue-based; procedure, shortened: as §2
[23] = Drug level in human liver cytosol assessed as SULT1A1 copy number-3--mediated compound formation treated with 4-OH-TOR by HPLC analysis; type: ADME, tissue-based; procedure, shortened: as §2

- Retention_time [1]: 45.2 min
- Km [2]: 3.5 µM
- Vmax [3]: 1.4 nmol/min/mg
- Drug metabolism [4]: 0.0003 nmol/min
- Drug metabolism [5]: metabolite_not_detected
- Drug metabolism [6]: metabolite_detected
- Drug metabolism [7]: metabolite_detected
- Drug metabolism [8]: metabolite_detected
- Drug metabolism [9]: metabolite_detected
- Drug metabolism [10]: metabolite_detected
- Drug metabolism [11]: metabolite_detected
- Drug metabolism [12]: metabolite_detected
- Drug metabolism [13]: metabolite_detected
- Drug metabolism [14]: metabolite_detected
SMILES: CN(C)CCOc1ccc(/C(=C(/CCCl)c2ccccc2)c2ccc(O)cc2)cc1 [4-HYDROXYTORMIFENE]

- Drug metabolism [15]: metabolite_detected
- Drug metabolism [16]: metabolite_detected
- Drug metabolism [17]: metabolite_detected
- Drug metabolism [18]: metabolite_detected
- Drug metabolism [19]: metabolite_detected
- Retention_time [1]: 12.1 min
- Drug metabolism [20]: metabolite_detected
- Drug metabolism [21]: metabolite_detected
- Drug metabolism [22]: metabolite_detected
- Drug metabolism [23]: metabolite_detected
SMILES: CN(C)CCOc1ccc(/C(=C(/CCCl)c2ccccc2)c2ccc(OS(=O)(=O)O)cc2)cc1
